Measured values published in article PMC7848789 (SLAS discovery : advancing life sciences R & D, 2019).
Like-named read-outs stand apart in the source and are kept apart here. Where a SMILES comes first, the peptide text is derived from it.

Assays:
[1] = molecular target: Recombinant human HDAC1 enzyme (Homo sapiens, UniProt Q13547); assay: HDAC-Glo I/II enzymatic assay; assay type: biochemical; conditions: for Activity outcome in HDAC1 enzymatic HDAC-Glo I/II assay: qHTS, 11 concentrations, active = CRC class 1 and 2 and AUC>100; for Emax: read-out: % Efficacy, HDAC-Glo: HDAC1
[2] = system: HDAC class I and II activity in HEK293T cells; assay: HDAC-Glo I/II cellular assay in HEK293T cells; assay type: cell-based; conditions: qHTS, 1 hour, active = CRC class 1 and 2 and AUC>100
HDAC1–86b = HDAC1–86b (Homo sapiens, UniProt Q13547); assay: HDAC1-86b SplitLuc CETSA in HEK293T cells; assay type: binding; conditions: for Activity outcome in SplitLuc CETSA (thermal stabilization of HDAC1–86b): 49°C, active = CRC class 1 and 2 and AUC>50; for Average IC50 ± SD (% Efficacy), SplitLuc CETSA: HEK293T: thermal stabilization at 49°C, n=2
[3] = molecular target: HDAC1-NanoLuc fusion protein (Homo sapiens, UniProt Q13547); assay: HDAC1 NanoBRET target engagement assay in HEK293T cells; assay type: binding; conditions: for Average IC50 ± SD, NanoBRET: HEK293T: n=2; for Average IC50 ± SD, NanoBRET: HEK293T / Activity outcome in NanoBRET (HDAC1 engagement, displacement of SAHA tracer): HEK293T; for Activity outcome in NanoBRET (HDAC1 engagement, displacement of SAHA tracer): 28.9 μM to 0.49 nM, active = CRC class 1 and 2 and AUC>100; for Emax: read-out: % Efficacy, NanoBRET: HEK293T
HEK293T cells = assay: CellTiter-Glo acute cell death counterscreen; assay type: cell-based; conditions: 1 hour; at the highest concentration tested of 45.8 μM
[4] = system: HDAC class I and II activity in HeLa cells; assay: HDAC-Glo I/II cellular assay in HeLa cells; assay type: cell-based; conditions: qHTS; 1 hour; active = CRC class 1 and 2 and AUC>100
[5] = Fluorescence counterscreen; assay type: physicochemical; conditions: excited at 450 nm, emission 500–750 nm; 610 nm channel of NanoBRET
Outline: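 Cell-free scan: test compound pinned into wells of growth medium alone (final DMSO 0.28 %), no cells or tracer added. Wells excited at 450 nm and emission read every 10 nm across 500–750 nm to build a full spectrum, flagging intrinsic fluorescence near the 610 nm NanoBRET acceptor channel.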

isolated HDAC1 = conditions: read-out: reported IC50 against isolated HDAC1; cited from earlier work

Recombinant human HDAC1 enzyme, sequence (Q13547 whole entry): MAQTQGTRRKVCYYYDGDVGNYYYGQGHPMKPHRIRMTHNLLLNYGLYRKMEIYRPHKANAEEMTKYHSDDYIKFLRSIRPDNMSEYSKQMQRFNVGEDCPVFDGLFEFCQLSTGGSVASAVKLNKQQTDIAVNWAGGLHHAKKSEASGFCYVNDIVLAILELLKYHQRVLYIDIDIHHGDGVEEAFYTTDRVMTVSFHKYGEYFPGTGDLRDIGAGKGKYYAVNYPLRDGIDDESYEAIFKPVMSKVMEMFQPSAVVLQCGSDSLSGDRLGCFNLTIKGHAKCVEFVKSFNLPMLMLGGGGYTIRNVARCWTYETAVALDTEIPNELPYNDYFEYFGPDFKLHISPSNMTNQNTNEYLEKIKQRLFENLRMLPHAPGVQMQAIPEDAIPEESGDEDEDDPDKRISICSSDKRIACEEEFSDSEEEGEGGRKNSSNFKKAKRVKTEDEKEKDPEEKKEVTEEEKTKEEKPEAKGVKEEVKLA
HDAC1-NanoLuc fusion protein, sequence (Q13547 whole entry, the tested form may be a part): as the sequence (Q13547 whole entry) above
HDAC1–86b, sequence (Q13547 whole entry, the tested form may be a part): as the sequence (Q13547 whole entry) above

SMILES | Activity outcome in HDAC1 enzymatic HDAC-Glo I/II assay [1] | Activity outcome in HEK293T cellular HDAC-Glo I/II assay [2] | IC50 [1] | Emax [1] | further results
NC(=O)c1cccc2[nH]c(-c3ccc([C@@H]4CCCN4)cc3F)nc12 [A-966492] | active | – | – | – | –
Cn1cc(C(=O)Cc2ccccc2)cc1/C=C/C(=O)NO [APHA Compound 8] | active | either inactive or did not pass the activity cutoff | – | – | –
CCCSc1ccc2nc(NC(=O)OC)[nH]c2c1 [Albendazole] | – | – | 7.7 ± 0.8 µM | 93% | –
CCC(=O)CCCCC[C@@H]1NC(=O)[C@H]2CCCCN2C(=O)[C@H]([C@@H](C)CC)NC(=O)[C@H](Cc2cn(OC)c3ccccc23)NC1=O [Apicidin] | most potent | most potent | – | – | Activity outcome in SplitLuc CETSA (thermal stabilization of HDAC1–86b) (HDAC1–86b): most potent
CNC(=O)c1ccccc1Sc1ccc2c(/C=C/c3ccccn3)n[nH]c2c1 [Axitinib] | – | – | 3 ± 0.2 µM | 90% | Average IC50 ± SD (% Efficacy), SplitLuc CETSA: HEK293T (HDAC1–86b): Inactive; Average IC50 ± SD, NanoBRET: HEK293T [3]: Inactive
COc1ccc(-c2nc(N3CCOCC3)c3sc(CN(C)c4ncc(C(=O)NO)cn4)cc3n2)cn1 [CUDC-907] | most potent | most potent | – | – | Activity outcome in SplitLuc CETSA (thermal stabilization of HDAC1–86b) (HDAC1–86b): most potent
CN(C)C(=O)COC(=O)Cc1ccc(OC(=O)c2ccc(NC(=N)N)cc2)cc1 [Camostat] | – | – | 1.1 ± 0.1 µM | 95% | Average IC50 ± SD (% Efficacy), SplitLuc CETSA: HEK293T (HDAC1–86b): Inactive; IC50 [3]: 8.2 ± 1.4 µM; Activity outcome in NanoBRET (HDAC1 engagement, displacement of SAHA tracer) [3]: weakly engage HDAC1; Emax [3]: 90%
CCS(=O)(=O)N1CCN(c2ccc(Nc3ncc(C(N)=O)c(NC4CC4)n3)cc2)CC1 [Cerdulatinib] | – | – | – | – | Acute effect on HEK293T cell viability (CellTiter-Glo) (HEK293T cells): reduced HEK293T cell viability
Nc1cc(F)ccc1NC(=O)c1ccc(CNC(=O)/C=C/c2cccnc2)cc1 [Chidamide] | active | relatively weak activity (below the activity cutoff) | – | – | Activity outcome in HeLa cellular HDAC-Glo I/II assay [4]: relatively weak activity (below the activity cutoff)
O=C(/C=C/c1ccc(CN(CCO)CCc2c[nH]c3ccccc23)cc1)NO [Dacinostat] | – | most potent | – | – | –
Nc1ccc2c(c1)CN1C(=O)c3ccccc3C1=N2 [Daniquidone] | – | – | 2.1 ± 0.6 µM | 92% | Intrinsic fluorescence [5]: fluorescence over the 500–750 nm range
O=S(=O)(O)c1ccc2[nH]c(-c3ccccc3)nc2c1 [Ensulizole] | – | – | 2.4 ± 0.3 µM | 99% | –
Nc1ccccc1NC(=O)c1ccc(CNC(=O)OCc2cccnc2)cc1 [Entinostat] | active | relatively weak activity (below the activity cutoff) | – | – | Activity outcome in HeLa cellular HDAC-Glo I/II assay [4]: relatively weak activity (below the activity cutoff)
O=C(CCCCCCSc1ccc2ccccc2c1)NO [HNHA] | inactive | inactive | – | – | –
O=C(NO)c1ccc(CC(=O)N(CCO)c2ccccc2)cc1 [HPOB] | weak activity | weak activity | – | – | Activity outcome in SplitLuc CETSA (thermal stabilization of HDAC1–86b) (HDAC1–86b): did not pass the activity cutoff; Activity outcome in NanoBRET (HDAC1 engagement, displacement of SAHA tracer) [3]: did not pass the activity cutoff
Cc1oncc1C(=O)Nc1ccc(C(F)(F)F)cc1 [Leflunomide] | – | – | 3 ± 0.2 µM | 96% | Average IC50 ± SD (% Efficacy), SplitLuc CETSA: HEK293T (HDAC1–86b): Inactive; Average IC50 ± SD, NanoBRET: HEK293T [3]: Inactive
C=C1CN(Cc2ccc(C(=O)Nc3ccccc3N)cc2)C(=O)c2ccccc21 [MI 192] | active | relatively weak activity (below the activity cutoff) | – | – | Activity outcome in HeLa cellular HDAC-Glo I/II assay [4]: relatively weak activity (below the activity cutoff); IC50 ([1]; read-out: IC50 in the enzymatic assay (HDAC1), HDAC-Glo I/II, Epigenetic-Focused collection): 0.08 µM; Activity outcome in NanoBRET (HDAC1 engagement, displacement of SAHA tracer) [3]: engage HDAC1 in cells; IC50 (isolated HDAC1): 4.8 µM
N=C(N)c1ccc2cc(OC(=O)c3ccc(N=C(N)N)cc3)ccc2c1 [Nafamostat] | – | – | 1.3 ± 0.1 µM | 97% | Average IC50 ± SD (% Efficacy), SplitLuc CETSA: HEK293T (HDAC1–86b): Inactive; IC50 [3]: 11.8 ± 2.9 µM; Activity outcome in NanoBRET (HDAC1 engagement, displacement of SAHA tracer) [3]: weakly engage HDAC1; Emax [3]: 37%

SMILES | Activity outcome in HDAC1 enzymatic HDAC-Glo I/II assay [1] | Activity outcome in HEK293T cellular HDAC-Glo I/II assay [2] | IC50 [1] | Emax [1] | further results
CCCCN(Cc1ccc(C(=O)NO)cc1)C(=O)Nc1ccccc1 [Nexturastat A] | – | – | – | – | Activity outcome in NanoBRET (HDAC1 engagement, displacement of SAHA tracer) [3]: engagement
O=C(Nc1ccc([N+](=O)[O-])cc1Cl)c1cc(Cl)ccc1O [Niclosamide] | – | – | 2.8 ± 0.01 µM | 99% | Average IC50 ± SD (% Efficacy), SplitLuc CETSA: HEK293T (HDAC1–86b): Inactive; Average IC50 ± SD, NanoBRET: HEK293T [3]: Inactive
CC(=O)Oc1ccccc1C(=O)Nc1ncc([N+](=O)[O-])s1 [Nitazoxanide] | – | – | 5.1 ± 0.3 µM | 95% | –
CC(C)C(=O)SCCCCCCC(=O)Nc1nc(-c2ccccc2)cs1 [PTACH] | inactive | showed HDAC inhibition | – | – | Activity outcome in NanoBRET (HDAC1 engagement, displacement of SAHA tracer) [3]: engagement
O=C(CCCCCCC(=O)Nc1cccnc1)NO [Pyroximide] | – | inactive | – | – | –
Cn1cc(CNCC2CCN(c3ncc(C(=O)NO)cn3)CC2)c2ccccc21 [Quisinostat] | most potent | most potent | – | – | Activity outcome in SplitLuc CETSA (thermal stabilization of HDAC1–86b) (HDAC1–86b): most potent
COc1cc(OC)c2c(=O)[nH]c(-c3cc(C)c(OCCO)c(C)c3)nc2c1 [RVX-208] | active | – | – | – | –
Oc1ccc(/C=C/c2cc(O)cc(O)c2)cc1 [Resveratrol] | – | – | 1.5 ± 0.01 µM | 95% | Average IC50 ± SD (% Efficacy), SplitLuc CETSA: HEK293T (HDAC1–86b): Inactive
O=C(Nc1cccc(Cl)c1)Nc1ncc(CCNc2ncnc3ccsc23)s1 [SNS-314] | – | – | – | – | IC50 [3]: 0.549 µM; Activity outcome in NanoBRET (HDAC1 engagement, displacement of SAHA tracer) [3]: engagement; Acute effect on HEK293T cell viability (CellTiter-Glo) (HEK293T cells): acute cell death
Cc1ccc(NC(=O)CCCCCC(=O)Nc2ccccc2N)cc1 [TC-H-106] | active | relatively weak activity (below the activity cutoff) | – | – | Activity outcome in HeLa cellular HDAC-Glo I/II assay [4]: relatively weak activity (below the activity cutoff); Activity outcome in HEK293T cellular HDAC-Glo I/II assay ([2]; listed as TC-H 106): either inactive or did not pass the activity cutoff
CC(=O)Nc1ccc(C(=O)Nc2ccccc2N)cc1 [Tacedinaline] | active | – | – | – | Activity outcome in HeLa cellular HDAC-Glo I/II assay [4]: relatively weak activity (below the activity cutoff)
O=C(Nc1ncc([N+](=O)[O-])s1)c1cccs1 [Tenonitrozole] | – | – | 1.7 ± 0.01 µM | 93% | –
c1ccc2[nH]c(-c3cscn3)nc2c1 [Thiabendazole] | – | – | 3.8 ± 0.6 µM | 90% | Average IC50 ± SD (% Efficacy), SplitLuc CETSA: HEK293T (HDAC1–86b): Inactive; Average IC50 ± SD, NanoBRET: HEK293T [3]: Inactive
O=C(CCCCC[C@@H]1NC(=O)[C@H]2CCCCN2C(=O)[C@H](Cc2ccccc2)NC(=O)[C@H](Cc2ccccc2)NC1=O)C1CO1 (some centres unmarked) [Trapoxin A] (HELM PEPTIDE1{F.F.[O=C([C@H]1CCCCN1[*:1])[*:2]].[O=C(CCCCC[C@H](N[*:1])C(=O)[*:2])C1CO1]}$PEPTIDE1,PEPTIDE1,1:R1-4:R2$$$V2.0) | most potent | most potent | – | – | Activity outcome in SplitLuc CETSA (thermal stabilization of HDAC1–86b) (HDAC1–86b): most potent
O=C(CCCCCCC(=O)Nc1ccc([C@H]2O[C@@H](CSc3nc(-c4ccccc4)c(-c4ccccc4)o3)C[C@@H](c3ccc(CO)cc3)O2)cc1)NO [Tubacin] | weak activity | weak activity | – | – | Activity outcome in SplitLuc CETSA (thermal stabilization of HDAC1–86b) (HDAC1–86b): did not pass the activity cutoff; Activity outcome in NanoBRET (HDAC1 engagement, displacement of SAHA tracer) [3]: did not pass the activity cutoff
CN1CCc2c(c3ccccc3n2Cc2ccc(C(=O)NO)cc2)C1 [Tubastatin A] | weak activity | weak activity | – | – | Activity outcome in SplitLuc CETSA (thermal stabilization of HDAC1–86b) (HDAC1–86b): inactive; Activity outcome in NanoBRET (HDAC1 engagement, displacement of SAHA tracer) [3]: inactive
CCCCNNC(=O)c1ccc(Br)cc1 [UF 010] | weak activity | weak activity | – | – | Activity outcome in SplitLuc CETSA (thermal stabilization of HDAC1–86b) (HDAC1–86b): did not pass the activity cutoff; Activity outcome in NanoBRET (HDAC1 engagement, displacement of SAHA tracer) [3]: did not pass the activity cutoff
